Reference: ChEMBL document CHEMBL3046889, “Structure-activity relationships of phenylcyclohexene and biphenyl antitubulin compounds against plant and mammalian cells” (Bioorg Med Chem Lett, 2001)
Activity calls are given as the source filed them. The rule behind the calls is not given here.

system: Nicotiana tabacum; experiment: Inhibition of Nicotiana tabacum (tobacco) root growth assessed as inhibition of root elongation; type: functional, organism-based; details: not given
Procedure, shortened: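 In vitro tobacco root growth assay on germinating seeds; root elongation scored, EC50 derived.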

Row | SMILES | EC50
1 | COc1ccc([C@@H]2CC=CC[C@H]2[N+](=O)[O-])c(OC)c1OC (racemic) [listing 1 of 2 here] | 0.27 µM
2 | COc1ccc([C@@H]2CC=CC[C@H]2[N+](=O)[O-])c(OC)c1OC (single isomer, unassigned) | 1.96 µM
3 | COc1ccc([C@H]2CC=CC[C@@H]2C#N)c(OC)c1OC (single isomer, unassigned; enantiomer I) | 0.667 µM
4 | COc1ccc([C@@H]2CC=CC[C@H]2[N+](=O)[O-])c(OC)c1OC (single isomer, unassigned; enantiomer I) | 0.1 µM
5 | COc1ccc([C@H]2CC=CC[C@@H]2C#N)c(OC)c1OC (single isomer, unassigned; enantiomer II) | 7.17 µM

same assay, conditions: Nicotiana tabacum

Row | SMILES | EC50
6 | COc1ccc(-c2ccc(OC)c(OC)c2OC)c(C#N)c1 | > 100 µM
7 | COc1ccc(-c2ccc(OC)c(OC)c2OC)c([N+](=O)[O-])c1 | > 100 µM
8 | COc1ccc(-c2ccccc2[N+](=O)[O-])c(OC)c1OC | 52 µM
9 | COc1ccc(-c2ccccc2C#N)c(OC)c1OC | > 100 µM
10 | COc1ccc(-c2ccc(OC)c(OC)c2OC)c(C)c1 | > 100 µM
11 | O=[N+]([O-])[C@@H]1CC=CC[C@H]1c1ccccc1 (mixture of isomers) | > 100 µM
12 | COc1ccc(C2CC=CCC2C#N)c(OC)c1OC (mixture of isomers) | 2.29 µM
13 | COc1cccc([C@@H]2CC=CC[C@H]2[N+](=O)[O-])c1 (racemic) | 3.78 µM
14 | COc1ccc([C@H]2CC=CC[C@H]2C#N)c(OC)c1OC (single isomer, unassigned; enantiomer II) | > 25 µM
15 | COc1ccc(-c2ccc(OC)c(OC)c2OC)cc1 [2,3,4,4'-TETRAMETHOXYBIPHENYL] | > 100 µM
16 | COc1cc2c(c(OC)c1OC)-c1ccc(OC)c(=O)cc1[C@@H](NC(C)=O)CC2 [COLCHICINE] | 356 µM

system: HCT-116; experiment: Antitumor activity against Homo sapiens (human) HCT116 cells; type: functional, cell-based; details: Homo sapiens, HCT-116
Procedure, shortened: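 Cytotoxicity toward human HCT116 colon cancer cells measured by sulforhodamine B assay in 96-well format.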

Row | SMILES | EC50
17 | COc1ccc(-c2ccc(OC)c(OC)c2OC)c(C#N)c1 | 0.58 µM
18 | COc1ccc(-c2ccc(OC)c(OC)c2OC)c([N+](=O)[O-])c1 | 2.65 µM
19 | COc1ccc(-c2ccccc2[N+](=O)[O-])c(OC)c1OC | 19.6 µM
20 | COc1ccc(-c2ccccc2C#N)c(OC)c1OC | 13.8 µM
21 | COc1ccc(-c2ccc(OC)c(OC)c2OC)c(C)c1 | 0.78 µM
22 | O=[N+]([O-])[C@@H]1CC=CC[C@H]1c1ccccc1 (mixture of isomers) | 174 µM
23 | COc1ccc(C2CC=CCC2C#N)c(OC)c1OC (mixture of isomers) | 113 µM
24 | COc1cccc([C@@H]2CC=CC[C@H]2[N+](=O)[O-])c1 (racemic) | 143 µM
25 | COc1ccc([C@@H]2CC=CC[C@H]2[N+](=O)[O-])c(OC)c1OC (single isomer, unassigned) | 71 µM
26 | COc1ccc(-c2ccc(OC)c(OC)c2OC)cc1 [2,3,4,4'-TETRAMETHOXYBIPHENYL] | 1.52 µM
27 | COc1cc2c(c(OC)c1OC)-c1ccc(OC)c(=O)cc1[C@@H](NC(C)=O)CC2 [COLCHICINE] | 0.02 µM

same assay, conditions: hct-116

Row | SMILES | EC50
28 | COc1ccc([C@@H]2CC=CC[C@H]2[N+](=O)[O-])c(OC)c1OC (racemic) [listing 1 of 2 here] | 85 µM
29 | COc1ccc([C@H]2CC=CC[C@H]2C#N)c(OC)c1OC (single isomer, unassigned) | 142 µM
30 | COc1ccc([C@H]2CC=CC[C@@H]2C#N)c(OC)c1OC (single isomer, unassigned; enantiomer I) | 136 µM
31 | COc1ccc([C@@H]2CC=CC[C@H]2[N+](=O)[O-])c(OC)c1OC (single isomer, unassigned; enantiomer I) | 79 µM
32 | COc1ccc([C@H]2CC=CC[C@@H]2C#N)c(OC)c1OC (single isomer, unassigned; enantiomer II) | 47 µM
33 | COc1ccc([C@H]2CC=CC[C@H]2C#N)c(OC)c1OC (single isomer, unassigned; enantiomer II) | 45 µM

system: Tubulin (Bos taurus); experiment: Inhibition of Bos taurus (bovine) brain tubulin polymerization at 200 uM; details: not given

Row | SMILES | inhibition
34 | COc1ccc(C2CC=CCC2C#N)c(OC)c1OC (mixture of isomers) | Active
35 | COc1ccc([C@@H]2CC=CC[C@H]2[N+](=O)[O-])c(OC)c1OC (racemic) [listing 2 of 2 here] | Active

system: Nicotiana tabacum; experiment: Mitotic arrest in Nicotiana tabacum (tobacco) root suspension-cultured cells assessed as accumulation of cells in metaphase by cytological staining assay; type: functional; details: not given
Procedure, shortened: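 Suspension-cultured tobacco cells were treated with the compound, and their chromosomes were cytologically stained. The read-out was mitotic index, meaning the fraction of cells in mitosis, with arrest scored as cells accumulating in metaphase.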

Row | SMILES | Activity
36 | COc1ccc([C@@H]2CC=CC[C@H]2[N+](=O)[O-])c(OC)c1OC (racemic) [listing 2 of 2 here] | Active
37 | COc1cc2c(c(OC)c1OC)-c1ccc(OC)c(=O)cc1[C@@H](NC(C)=O)CC2 [COLCHICINE] | Active

system: Tubulin (Bos taurus); experiment: Displacement of [3H]colchicine from Bos taurus (bovine) brain tubulin by competition assay; details: not given

Row | SMILES | inhibition
38 | COc1ccc([C@@H]2CC=CC[C@H]2[N+](=O)[O-])c(OC)c1OC (racemic) [listing 2 of 2 here] | Active
